The source made the active and inactive calls. No cut-off for these calls is given here.
What was measured:
Mus musculus [1] = experiment: Inhibition of lipogenesis in C57BL/6 mouse supplemented with normal chow diet assessed as decrease in ACC mRNA expression at 20 mg/kg/day, ip administered for 1 week measured by RT-qPCR assay; type: functional, organism-based; settings: time 1.0 weeks
Summary of the method: (§1)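 Eight-week-old male C57BL/6 mice on normal chow were given 20 mg·kg−1·day−1 ip daily for 7 days or vehicle. Epididymal WAT was collected. Lipogenic, adipogenic and fatty-acid-oxidation transcripts were quantified by Trizol extraction and SYBR Green RT-qPCR. FAS, ACC, PPARγ and C/EBPα protein were assessed by western blot. n = 5–9; mean ± SEM.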

Adipocyte = experiment: Inhibition of lipogenesis in mouse adipocytes isolated stromal vascular cells assessed as decrease in C/EBPalpha mRNA expression measured after 24 hrs by RT-qPCR assay; type: functional, cell-based
Summary of the method: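 Stromal vascular cells from inguinal WAT of C57BL/6 mice, grown in DMEM/F12 + 10% FBS at 37 °C, 10% CO2. At confluence, induced 48 h with 5 μg/ml insulin, 1 μM dexamethasone, 0.5 mM isobutylmethylxanthine, then 6 days in 5 μg/ml insulin; fully differentiated day 8. Mature adipocytes exposed to inhibitor 24 h. Total RNA by Trizol, SYBR Green RT-qPCR; protein by western blot.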

Hepatocyte [2] = experiment: Inhibition of glucogenesis in mouse primary hepatocytes stimulated with 100 uM 8-Br-cAMP assessed as effect on pCREB protein expression at 3 uM measured after 1 hr by western blot analysis; type: functional, cell-based
Summary of the method: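 Primary hepatocytes from C57BL/6 mice, isolated by two-step perfusion, were co-treated with 3 μM A-485 and 100 μM 8-Br-cAMP for 1 h. Phospho-CREB, phospho-AMPK and phospho-TORC2 were detected by western blot of cell lysates. Three independent experiments; mean ± SEM.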

Mus musculus [3] = experiment: Anti-obesity activity in 16 hrs fasted C57BL/6 mouse supplemented with normal chow diet assessed as decrease in blood glucose level at 20 mg/kg/day, ip administered for 1 week measured after 15 mins by intraperitoneal glucose tolerance test; type: functional, organism-based; settings: time 1.0 weeks
Summary of the method: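 Male C57BL/6 mice on normal chow, 8 weeks old, given 20 mg·kg−1·day−1 ip daily for 7 days. After 16 h fasting, glucose 2 g/kg body weight ip; blood glucose read during the test. Mean ± SEM, n = 5–9; t test or ANOVA, P < 0.05.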

Hepatocyte [4] = experiment: Inhibition of lipogenesis in mouse primary hepatocytes assessed as decrease in ACC mRNA expression at 3 uM in presence of 100 nM insulin and 5 to 25 mM glucose measured after 18 hrs by RT-qPCR assay; type: functional, cell-based
Summary of the method: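 Primary hepatocytes isolated from C57BL/6 mice by two-step perfusion. Cells incubated 18 h with 3 μM inhibitor, with 0 or 100 nM insulin and 5 or 25 mM glucose. Transcripts quantified by SYBR Green RT-qPCR after Trizol RNA extraction; proteins by western blot of lysates. Mean ± SEM.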

Mus musculus [5] = experiment: Inhibition of hepatic lipogenesis in C57BL/6 mouse supplemented with normal chow diet assessed as decrease in lipid droplet at 20 mg/kg/day, ip administered for 1 week measured by Oil red O staining method; type: functional, organism-based; settings: time 1.0 weeks
Summary of the method: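 Eight-week-old male C57BL/6 mice on normal chow were dosed daily by ip injection at 20 mg·kg−1·day−1 for 7 days, with a vehicle group. Liver sections were stained with Oil red O to view lipid droplets.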

Mus musculus [6] = experiment: Anti-obesity activity in C57BL/6 mouse supplemented with normal chow diet assessed as decrease in hepatic G6Pc mRNA expression at 20 mg/kg/day, ip administered for 1 week measured a by RT-qPCR assay; type: functional, organism-based; settings: time 1.0 weeks
Summary of the method: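 Liver G6Pc mRNA in 8-week-old normal-chow male C57BL/6 mice after 7 days ip at 20 mg·kg−1·day−1. Trizol RNA extraction, SYBR Green RT-qPCR. Mean ± SEM, n = 5–9.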

[7] = molecular target: CREB-binding protein/Histone acetyltransferase p300 (Homo sapiens) (UniProt Q09472+Q92793); experiment: Inhibition of CBP/p300 in mouse primary hepatocytes stimulated with 100 uM 8-Br-cAMP assessed as decrease in FOXO1 protein expression at 3 uM in presence of 10 uM MG132; type: cell-based; settings: Primary hepatocyte
Summary of the method: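 Primary mouse hepatocytes exposed to 100 μM 8-Br-cAMP, 3 μM compound, 10 μg/ml cycloheximide and 10 μM MG132. FOXO1 protein measured by western blot, band intensity quantified. Three independent experiments.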

Mus musculus [8] = experiment: Inhibition of hepatic lipogenesis in C57BL/6 mouse supplemented with normal chow diet assessed as effect on MCAD mRNA expression at 20 mg/kg/day, ip administered for 1 week measured by RT-qPCR assay; type: functional, organism-based; settings: time 1.0 weeks
Summary of the method: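 Normal-chow male C57BL/6 mice, 8 weeks old, were injected ip at 20 mg·kg−1·day−1 daily for 7 days or given vehicle. Liver RNA was extracted with Trizol, and fatty-acid-oxidation gene transcripts were quantified by SYBR Green RT-qPCR. n = 5–9; mean ± SEM.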

Hepatocyte [9] = experiment: Inhibition of glucogenesis in mouse primary hepatocytes stimulated with 100 uM 8-Br-cAMP assessed as decrease in PEPCK protein expression at 3 uM in presence of cAMP measured after 16 hrs by western blot
Hepatocyte [10] = experiment: Inhibition of glucogenesis in mouse primary hepatocytes stimulated with 100 uM 8-Br-cAMP assessed as decrease in glucose production at 3 uM in combination with 2 mM metformin; type: functional, cell-based
Summary of the method: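 Primary mouse hepatocytes pretreated with 100 nM dexamethasone for 16 h. Glucose production then measured in glucose-free DMEM with 1 mM pyruvate, 10 mM lactate and 0.25% BSA, in the presence of 100 μM 8-Br-cAMP, with 3 μM compound plus 2 mM metformin. Medium glucose assayed colorimetrically. Three independent experiments.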

Mus musculus [11] = experiment: Anti-obesity activity in 6 hrs fasted C57BL/6 mouse supplemented with normal chow diet assessed as effect on insulin sensitivity at 20 mg/kg/day, ip administered for 1 week measured by insulin tolerance test; type: functional, organism-based; settings: time 1.0 weeks
Summary of the method: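 Insulin tolerance test in normal-chow male C57BL/6 mice (8 weeks), after 7 days of ip dosing at 20 mg·kg−1·day−1. 6 h fast, then insulin 0.75 UI/kg body weight ip; blood glucose followed. Mean ± SEM, n = 5–9.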

Mus musculus [12] = experiment: Inhibition of lipogenesis in C57BL/6 mouse supplemented with high-fat diet assessed as decrease in SCD1 mRNA expression at 20 mg/kg/day, ip administered for 1 week measured by RT-qPCR assay; type: functional, organism-based; settings: time 1.0 weeks
Summary of the method: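 Male C57BL/6 mice were fed high-fat diet for 14 weeks from 5 weeks of age, then injected ip with 20 mg·kg−1·day−1 for 7 days or given vehicle. Epididymal and inguinal WAT were weighed, examined by H&E, and analysed. Transcripts were measured by Trizol/SYBR Green RT-qPCR; proteins by western blot. n = 5–9; mean ± SEM.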

Mus musculus [13] = experiment: Inhibition of lipogenesis in C57BL/6 mouse supplemented with normal chow diet assessed as decrease in ChREBP mRNA expression at 20 mg/kg/day, ip administered for 1 week measured by RT-qPCR assay; type: functional, organism-based; settings: time 1.0 weeks; summary of the method: as §1
Mus musculus [14] = experiment: Anti-obesity activity in C57BL/6 mouse supplemented with high fat diet assessed as effect on total lean mass at 20 mg/kg/day, ip administered for 1 week; type: functional, organism-based; settings: time 1.0 weeks
Summary of the method: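 Male C57BL/6 mice fed high-fat diet for 14 weeks from 5 weeks of age, then ip 20 mg·kg−1·day−1 for 7 days. Body weight, EchoMRI lean/fat mass, and random or 16 h-fasted blood glucose recorded, as the line states.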

Sequence of CREB-binding protein/Histone acetyltransferase p300 (Homo sapiens) (Q09472 whole entry, looked up): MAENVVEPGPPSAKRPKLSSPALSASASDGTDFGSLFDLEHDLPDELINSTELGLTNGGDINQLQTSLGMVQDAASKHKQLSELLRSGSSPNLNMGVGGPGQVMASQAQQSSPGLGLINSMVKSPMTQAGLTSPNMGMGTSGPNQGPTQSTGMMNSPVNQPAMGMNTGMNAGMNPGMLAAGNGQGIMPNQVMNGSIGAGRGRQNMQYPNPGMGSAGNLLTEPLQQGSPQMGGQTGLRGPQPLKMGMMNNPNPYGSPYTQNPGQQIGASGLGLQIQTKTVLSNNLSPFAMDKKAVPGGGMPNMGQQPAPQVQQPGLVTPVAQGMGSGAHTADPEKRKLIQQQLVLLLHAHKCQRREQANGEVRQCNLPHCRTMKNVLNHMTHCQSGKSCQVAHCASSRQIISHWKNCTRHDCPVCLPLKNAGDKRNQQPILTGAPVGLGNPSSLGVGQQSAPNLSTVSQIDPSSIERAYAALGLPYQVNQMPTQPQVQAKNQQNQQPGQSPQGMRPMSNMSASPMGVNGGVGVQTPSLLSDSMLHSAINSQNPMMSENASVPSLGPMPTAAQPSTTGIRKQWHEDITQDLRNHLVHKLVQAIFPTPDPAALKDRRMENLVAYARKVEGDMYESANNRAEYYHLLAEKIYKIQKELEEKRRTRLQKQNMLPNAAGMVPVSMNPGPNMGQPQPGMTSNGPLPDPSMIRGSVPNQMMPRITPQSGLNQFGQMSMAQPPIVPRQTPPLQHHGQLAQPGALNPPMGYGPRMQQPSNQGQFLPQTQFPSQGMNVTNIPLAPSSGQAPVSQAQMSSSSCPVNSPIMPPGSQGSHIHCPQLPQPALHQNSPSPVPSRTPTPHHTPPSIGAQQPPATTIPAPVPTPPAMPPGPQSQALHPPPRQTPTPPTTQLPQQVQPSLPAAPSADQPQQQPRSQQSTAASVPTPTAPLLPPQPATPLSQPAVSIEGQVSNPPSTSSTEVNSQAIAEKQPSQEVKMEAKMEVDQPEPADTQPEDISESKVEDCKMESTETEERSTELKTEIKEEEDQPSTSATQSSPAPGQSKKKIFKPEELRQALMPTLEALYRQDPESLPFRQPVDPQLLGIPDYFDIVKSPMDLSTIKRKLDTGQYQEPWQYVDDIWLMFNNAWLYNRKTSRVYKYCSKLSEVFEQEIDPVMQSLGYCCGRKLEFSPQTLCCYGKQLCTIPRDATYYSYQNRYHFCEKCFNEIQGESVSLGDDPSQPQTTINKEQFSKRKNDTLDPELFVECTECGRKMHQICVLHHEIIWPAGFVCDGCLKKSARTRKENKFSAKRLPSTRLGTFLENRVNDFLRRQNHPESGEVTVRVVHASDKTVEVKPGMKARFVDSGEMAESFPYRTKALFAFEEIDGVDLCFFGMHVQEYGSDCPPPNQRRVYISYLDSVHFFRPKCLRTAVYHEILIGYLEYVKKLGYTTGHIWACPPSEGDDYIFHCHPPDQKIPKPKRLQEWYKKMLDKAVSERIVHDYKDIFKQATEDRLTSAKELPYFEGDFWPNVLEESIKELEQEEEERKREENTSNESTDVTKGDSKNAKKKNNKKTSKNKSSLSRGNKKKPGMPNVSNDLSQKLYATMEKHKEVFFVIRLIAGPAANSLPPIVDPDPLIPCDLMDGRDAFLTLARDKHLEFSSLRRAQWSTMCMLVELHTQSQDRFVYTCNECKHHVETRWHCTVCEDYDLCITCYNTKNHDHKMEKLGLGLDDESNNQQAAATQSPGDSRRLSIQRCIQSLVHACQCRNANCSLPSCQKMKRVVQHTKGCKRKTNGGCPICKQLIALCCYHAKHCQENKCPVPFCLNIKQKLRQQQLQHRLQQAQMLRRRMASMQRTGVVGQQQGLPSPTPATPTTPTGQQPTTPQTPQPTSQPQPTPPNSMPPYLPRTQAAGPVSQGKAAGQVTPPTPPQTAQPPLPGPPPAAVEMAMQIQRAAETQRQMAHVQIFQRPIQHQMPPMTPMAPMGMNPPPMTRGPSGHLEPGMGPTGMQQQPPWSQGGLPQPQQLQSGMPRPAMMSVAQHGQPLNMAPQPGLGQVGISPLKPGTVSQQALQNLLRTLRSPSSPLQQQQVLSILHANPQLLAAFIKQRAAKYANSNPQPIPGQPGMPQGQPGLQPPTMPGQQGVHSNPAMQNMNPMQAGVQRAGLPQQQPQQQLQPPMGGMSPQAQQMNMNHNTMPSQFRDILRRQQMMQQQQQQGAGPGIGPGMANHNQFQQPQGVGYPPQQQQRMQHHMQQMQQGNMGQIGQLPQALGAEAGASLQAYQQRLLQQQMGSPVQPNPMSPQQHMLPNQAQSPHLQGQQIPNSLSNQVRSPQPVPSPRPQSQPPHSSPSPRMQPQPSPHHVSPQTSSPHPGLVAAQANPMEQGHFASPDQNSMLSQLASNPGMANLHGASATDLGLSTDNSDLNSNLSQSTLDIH
Sequence of CREB-binding protein/Histone acetyltransferase p300 (Homo sapiens) (Q92793 whole entry, looked up): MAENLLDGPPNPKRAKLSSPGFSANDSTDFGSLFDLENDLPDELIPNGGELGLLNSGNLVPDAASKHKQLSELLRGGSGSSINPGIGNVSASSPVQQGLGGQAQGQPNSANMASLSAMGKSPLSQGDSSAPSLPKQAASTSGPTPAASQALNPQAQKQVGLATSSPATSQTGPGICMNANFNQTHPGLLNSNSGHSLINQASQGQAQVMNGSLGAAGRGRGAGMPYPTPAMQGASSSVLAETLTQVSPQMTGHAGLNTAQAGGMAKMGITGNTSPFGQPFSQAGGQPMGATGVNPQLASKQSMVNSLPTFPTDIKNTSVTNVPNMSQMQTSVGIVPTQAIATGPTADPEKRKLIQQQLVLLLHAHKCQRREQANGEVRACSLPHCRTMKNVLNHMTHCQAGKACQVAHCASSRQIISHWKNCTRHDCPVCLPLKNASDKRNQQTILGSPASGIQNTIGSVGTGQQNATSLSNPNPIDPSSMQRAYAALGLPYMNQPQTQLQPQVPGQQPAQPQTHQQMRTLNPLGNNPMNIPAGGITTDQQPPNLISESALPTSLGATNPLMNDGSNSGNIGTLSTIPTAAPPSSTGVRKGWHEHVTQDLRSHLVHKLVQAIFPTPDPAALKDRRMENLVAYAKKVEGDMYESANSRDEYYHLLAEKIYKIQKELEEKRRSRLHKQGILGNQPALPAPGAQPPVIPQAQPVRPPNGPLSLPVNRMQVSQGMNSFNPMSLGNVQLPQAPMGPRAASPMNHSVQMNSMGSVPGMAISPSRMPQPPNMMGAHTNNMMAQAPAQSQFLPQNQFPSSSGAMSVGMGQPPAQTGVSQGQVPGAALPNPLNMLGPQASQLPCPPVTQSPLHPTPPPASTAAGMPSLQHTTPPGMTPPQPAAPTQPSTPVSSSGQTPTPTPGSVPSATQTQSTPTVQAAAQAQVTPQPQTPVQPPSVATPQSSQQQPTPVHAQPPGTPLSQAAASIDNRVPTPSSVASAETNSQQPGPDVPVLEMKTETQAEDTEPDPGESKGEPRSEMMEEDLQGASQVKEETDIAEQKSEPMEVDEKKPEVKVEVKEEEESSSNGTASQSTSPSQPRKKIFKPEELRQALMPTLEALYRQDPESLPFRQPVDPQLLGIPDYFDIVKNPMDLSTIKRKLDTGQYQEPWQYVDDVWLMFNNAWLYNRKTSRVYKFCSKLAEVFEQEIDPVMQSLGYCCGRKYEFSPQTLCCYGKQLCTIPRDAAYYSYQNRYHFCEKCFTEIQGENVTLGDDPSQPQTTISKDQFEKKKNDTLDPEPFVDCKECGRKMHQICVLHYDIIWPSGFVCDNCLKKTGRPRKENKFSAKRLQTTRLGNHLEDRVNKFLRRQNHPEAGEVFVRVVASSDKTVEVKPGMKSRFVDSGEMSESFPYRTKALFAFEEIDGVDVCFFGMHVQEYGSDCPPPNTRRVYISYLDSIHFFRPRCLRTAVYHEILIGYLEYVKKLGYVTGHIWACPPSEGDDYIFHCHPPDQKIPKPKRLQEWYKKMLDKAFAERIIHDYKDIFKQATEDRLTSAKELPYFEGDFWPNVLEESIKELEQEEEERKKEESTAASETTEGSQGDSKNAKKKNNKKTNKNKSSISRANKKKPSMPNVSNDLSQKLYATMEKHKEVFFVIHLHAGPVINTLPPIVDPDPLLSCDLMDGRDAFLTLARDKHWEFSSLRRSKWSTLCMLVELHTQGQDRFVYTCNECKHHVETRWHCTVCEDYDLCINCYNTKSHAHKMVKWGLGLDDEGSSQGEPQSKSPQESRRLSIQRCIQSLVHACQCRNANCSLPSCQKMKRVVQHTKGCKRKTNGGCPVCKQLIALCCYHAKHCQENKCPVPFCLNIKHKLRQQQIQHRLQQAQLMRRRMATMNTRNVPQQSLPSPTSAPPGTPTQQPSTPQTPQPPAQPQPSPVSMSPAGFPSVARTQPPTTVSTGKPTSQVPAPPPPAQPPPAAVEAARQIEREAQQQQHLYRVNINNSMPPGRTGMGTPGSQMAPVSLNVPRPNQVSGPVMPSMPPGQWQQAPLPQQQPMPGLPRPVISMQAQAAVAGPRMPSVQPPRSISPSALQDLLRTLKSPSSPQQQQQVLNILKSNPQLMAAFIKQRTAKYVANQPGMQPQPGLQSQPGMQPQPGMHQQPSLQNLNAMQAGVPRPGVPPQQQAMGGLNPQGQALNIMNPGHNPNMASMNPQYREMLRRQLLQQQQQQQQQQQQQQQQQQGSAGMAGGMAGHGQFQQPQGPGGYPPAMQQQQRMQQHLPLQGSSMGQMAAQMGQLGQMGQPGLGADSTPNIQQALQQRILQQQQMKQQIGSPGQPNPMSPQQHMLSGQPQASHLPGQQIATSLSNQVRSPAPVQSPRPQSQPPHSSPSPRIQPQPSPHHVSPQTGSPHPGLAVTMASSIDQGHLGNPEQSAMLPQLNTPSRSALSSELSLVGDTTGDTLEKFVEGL

CNC(=O)Nc1ccc2c(c1)CCS21OC(=O)N(CC(=O)N(Cc2ccc(F)cc2)[C@@H](C)C(F)(F)F)C1=O (stereo not given in full)
inhibition (Mus musculus [1]): Active
inhibition (Adipocyte): Active
inhibition (Hepatocyte [2]): inactive
Activity (Mus musculus [3]): Active
inhibition (Hepatocyte [4]): Active
inhibition (Mus musculus [5]): Active
Activity (Mus musculus [6]): Active
inhibition [7]: Active
inhibition (Mus musculus [8]): inactive
inhibition (Hepatocyte [9]): Active
inhibition (Hepatocyte [10]): Active
Activity (Mus musculus [11]): inactive
inhibition (Mus musculus [12]): Active
inhibition (Mus musculus [13]): Active
Activity (Mus musculus [14]): inactive

— ChEMBL document CHEMBL5674890, “Selective inhibition of CBP/p300 HAT by A-485 results in suppression of lipogenesis and hepatic gluconeogenesis” (Cell Death Dis, 2020)
